MrgX1 ag – agonists of human MrgX1 receptor. AID 588627. 310,000 compounds, 0.44% hits. Q96LB2. MrgX1-HEK293 cells, Fluo-4 calcium fluorescence, agonist mode; active compounds read high. B-score at 10 µM;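 active = calcium response B-score plate-corrected fluorescence ratio at least 3 library SD, with starting fluorescence B-score inside 5 SD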
Target sequence (Q96LB2 whole entry, looked up): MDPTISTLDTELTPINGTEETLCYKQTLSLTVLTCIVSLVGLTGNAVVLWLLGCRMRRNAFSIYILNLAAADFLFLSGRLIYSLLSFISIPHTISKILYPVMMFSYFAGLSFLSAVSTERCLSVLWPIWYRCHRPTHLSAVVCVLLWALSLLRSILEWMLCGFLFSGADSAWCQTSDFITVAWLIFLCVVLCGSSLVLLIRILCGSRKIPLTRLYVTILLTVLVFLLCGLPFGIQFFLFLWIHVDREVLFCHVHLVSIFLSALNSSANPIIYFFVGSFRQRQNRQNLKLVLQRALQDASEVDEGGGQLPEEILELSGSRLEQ
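Material – MrgX1-expressing HEK293 cells · Input – 15,000 cells seeded per well · Dosing – compound as first of three additions · Times – overnight seeding, then 1 h dark dye loading · Measured by – kinetic Fluo-4 NW fluorescence of intracellular calcium · Read-out – B-scored fluorescence response ratio · Benchmarks – positive and negative control wells on each plate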
RGS4 act – RGS4 potentiation or activation; HEK293 M3R/inducible RGS4, carbachol calcium flux Fluo4; active compounds read low; AID 463111; 310,000 compounds, 0.92% hits; B-score at 10 µM;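 active = B-score of the integrated calcium signal more than 4 SD below the library mean, with starting fluorescence not abnormally high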;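 also: negative B-score means reduced calcium response which marks RGS4 activation or potentiation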
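Test system: HEK293 cells with stable M3R and inducible RGS4; also added: carbachol at ECmax as muscarinic agonist stimulus; schedule: dye loading 30 min 37 °C, buffer rest 30 min RT; technique: kinetic calcium fluorescence imaging with Fluo4-AM dye, 2 µM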
MrgX1 PAM – allosterically activates human MrgX1 receptor signaling; Q96LB2; MrgX1-HEK293, Fluo-4 calcium flux, FDSS; active compounds read high; B-score at 10 µM; 310,000 compounds, 0.63% hits; AID 588675;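 active = plate-corrected calcium response at least 3 library SD above typical, normal starting fluorescence, not activating the receptor alone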;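 also: compound read alongside a low EC10 to EC30 dose of BAM8-22 agonist; peak minus trough fluorescence over baseline measured at the second addition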
MrgX1 antagonist – human MrgX1 receptor antagonism, primary screen; Q96LB2; MRGX1-HEK293 calcium flux, Fluo-4, BAM8-22 antagonism; active compounds read low; B-score at 10 µM; 310,000 compounds, 1.3% hits;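 active = calcium-response B-score plate-corrected more than 3 library SD below zero, starting fluorescence within 5 deviations, no agonist response on first addition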;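 also: peak minus trough fluorescence over baseline after final BAM8-22 challenge near maximal dose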
RGS4 inh – human RGS4 inhibition; HEK293 M3R/RGS4 inducible, Fluo-4 calcium flux; active compounds read high; triggered by carbachol at its EC20; B-score at 10 µM; 310,000 compounds, 0.45% hits; AID 463165;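 active = B-score, a plate-corrected calcium signal, over three deviations above library mean, with baseline fluorescence within five deviations of library mean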;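 also: RGS4 expression induced by doxycycline in cells with stable M3 receptor; B-score is computed from the integrated fluorescence ratio over baseline after carbachol; higher B-score means a larger calcium signal and so more RGS4 inhibition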
Target sequence (P49798 whole entry, looked up): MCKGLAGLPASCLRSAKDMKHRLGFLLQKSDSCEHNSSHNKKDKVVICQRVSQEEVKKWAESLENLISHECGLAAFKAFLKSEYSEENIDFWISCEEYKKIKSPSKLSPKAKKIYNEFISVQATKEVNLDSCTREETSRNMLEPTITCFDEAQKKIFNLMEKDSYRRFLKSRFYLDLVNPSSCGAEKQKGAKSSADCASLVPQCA
RGS4 inh valid – validation of RGS4 inhibitors | 1,700 compounds, 65% hits | AID 492999 | calcium response, % at 10 µM | shares compounds with RGS4 inh | HEK293 M3R/RGS4, carbachol calcium Fluo-4 fluorescence; carbachol added at its EC20; 0 = buffer wells, 100 = carbachol control;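 active = duplicate-averaged calcium response above the buffer-only control mean plus 5 SD of those controls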;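 also: integrated fluorescence ratio F max minus min over baseline F0; higher response in RGS4-induced cells means RGS4 inhibition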
M3R Ca ctr – checks RGS4 inhibitor effects in non-induced HEK293 M3R cells; shares compounds with RGS4 inh; carbachol calcium Fluo-4; submaximal (EC20) carbachol stimulus; buffer wells 0%, carbachol control wells 100%; activity (percent), % at 10 µM; 1,900 compounds, 20% hits; call rule not given here;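 also: RGS4 induction absent so cells express M3R without RGS4; higher means more calcium signal and flags a non-specific hit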
RGS4 inh ctr2 – signal in non-induced cells without carbachol, RGS4 inhibitor counter-screen; shares compounds with RGS4 inh; HEK293 M3R/RGS4 non-induced, Fluo-4 calcium, no carbachol; normalised: buffer wells 0%, carbachol wells 100%; calcium response (agonist-mode artifact), % at 10 µM; 1,900 compounds, 22% hits; AID 493001;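 active = duplicate-averaged calcium rise in uninduced cells above buffer wells' mean plus 5 SD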
* = called active by the depositor; i = inactive; · = no result shown. Only some compounds are listed: those with a hit (about 3.5% of all), similar ones and a draw of the others.

SMILES	MrgX1 ag	RGS4 act	MrgX1 PAM	MrgX1 antagonist	RGS4 inh	RGS4 inh valid	M3R Ca ctr	RGS4 inh ctr2
O=C(O)c1ccc2ccc3ccccc3c2c1	i	i	i	i	i	·	·	·
CCOC(=O)/C(=C\c1cccnc1)C(=O)c1cc(C(C)=O)c(Nc2ccccc2)s1	i	i	i	i	6.36*	42.0%*	i	9.5%*
O=C(C1CCCN(Cc2ccc3c(c2)OCO3)C1)N1CCCC1 (configuration not stated)	i	i	i	i	i	·	·	·
C/C(=N\N=C1\NC(=O)C(CC(=O)Nc2ccc(C)c(Cl)c2)S1)C(C)C (configuration not stated)	i	i	i	i	i	·	29.5%*	i
NC(=O)c1ccc(NC(=O)COC(=O)/C=C/c2ccc3c(c2)OCO3)cc1	i	i	i	i	i	·	·	·
CC(=O)c1ccc(-n2c(=O)[nH]c(=O)c3c(N)c(C(=O)c4ccc(Cl)cc4)sc32)cc1	i	i	i	i	i	·	i	i
Nc1sc(-c2ccccc2)cc1C(=O)N/N=C/c1ccc(Cl)cc1	i	i	i	i	4.73*	14.5%*	28.5%*	i
CCCCC1=CC2=C(c3ccco3)C(=O)C(C)(OC(=O)c3ccc(OC)cc3)C(=O)C2=CN1C1CC1 (configuration not stated)	i	i	i	i	9.33*	5.5%*	i	i
Cc1ccc(N/C(N)=N/c2nc3c(c(=O)[nH]2)CCCC3)c(C)c1	i	i	i	i	i	·	·	·
Fc1ccc(OCCOCCN2CCCC2)cc1	i	i	i	i	i	·	·	·
Cc1ccc(C)c(NC(=O)CCC(=O)NN=C2CCCC2)c1	i	i	i	i	i	·	·	·
CCCCC1=CC2=C(c3ccco3)C(=O)C(C)(OC(=O)c3ccc(OC)cc3)C(=O)C2=CN1Cc1ccccc1 (configuration not stated)	i	i	i	-5.36*	i	i	i	i
Cc1cccc2sc(NNC(=O)c3ccc(S(=O)(=O)N4CCCC(C)C4)cc3)nc12 (configuration not stated)	i	i	i	i	i	i	i	i
CC1CN(C(=S)Nc2ccc(SC(F)F)cc2)CC(C)O1 (configuration not stated)	i	i	i	i	i	·	·	·
Cc1ccc(CSCc2ccc(C(=O)O)o2)cc1	i	i	i	i	4.98*	i	i	i
CCCCC1=CC2=C(c3ccco3)C(=O)C(C)(OC(=O)c3ccc(OC)cc3)C(=O)C2=CN1CCc1ccccn1 (configuration not stated)	i	i	i	i	i	·	48.0%*	i
Cn1cccc1C(=O)OCC(=O)N1c2ccccc2NC(=O)C1(C)C	i	i	i	i	5.2*	6.5%*	i	i
Cc1ccc(NC(=O)CSc2nnc(C)n2CC2CCCO2)cc1 (configuration not stated)	i	i	i	i	i	·	·	·
CCN(CC)CCN(Cc1cc2cc3c(cc2[nH]c1=O)OCCO3)C(=S)NCCCOC	i	i	i	i	i	i	i	i
CCc1ccc(N(CC(=O)NCc2ccco2)C(=O)CCC(=O)Nc2nccs2)cc1	i	i	i	i	i	·	·	·
COC(=O)c1sc(N2C(=O)C(O)=C(C(=O)c3ccc(C)o3)C2c2cc(OC)ccc2OC)nc1C (configuration not stated)	i	i	i	i	7.33*	46.0%*	47.0%*	i
Cn1cccc1C(=O)OCC(=O)N1CC(=O)Nc2ccccc21	i	i	i	i	i	·	·	·
COc1ccc(N2CCN(C(=O)Cn3nnc(-c4ccc(OC)c(OC)c4)n3)CC2)cc1	i	i	i	i	i	·	·	·
Oc1ccc(C[C@H]2CNCCN2CCC23CC4CC(CC(C4)C2)C3)cc1	i	i	i	i	i	·	i	i
COc1cc(C2c3c(-c4cc(Cl)c(C)cc4O)n[nH]c3C(=O)N2Cc2cccnc2)ccc1O (configuration not stated)	i	i	i	i	i	·	i	i
Nc1ncnc2c1ncn2C1OC(CO)C(O)C1N (configuration not stated)	i	i	i	i	i	·	i	i
CCOC(=O)C(=O)NNc1ccc(Cl)cc1	i	i	i	i	i	·	·	·

Bioassay records: PubChem, Johns Hopkins Ion Channel Center
